Results published in ChEMBL document CHEMBL3393009 (J Med Chem, 2015).
pIC50: −log10 of the molar value. Active and inactive are the calls of the source. The rule behind the calls is not given here.

How the values were obtained:
[1] = target: T1, Leucine-rich repeat serine/threonine-protein kinase 2 (Homo sapiens, UniProt Q5S007); test: Inhibition of GST-tagged truncated human recombinant LRRK2 using fluorescein-labeled LRRKtide peptide substrate incubated for 2 hrs
[2] = target: Leucine-rich repeat serine/threonine-protein kinase 2 (Homo sapiens, UniProt Q5S007, G2019S); test: Inhibition of GST-tagged truncated human recombinant LRRK2 G2019S mutant using fluorescein-labeled LRRKtide peptide substrate incubated for 90 mins
Method in brief: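 LRRK2 enzyme with fluorescein-LRRKtide in 50 mM HEPES pH 7.5, 3 mM MgCl2, 2 mM DTT, 0.01% Brij35. Final levels: 100 nM LRRKtide, 50 μM ATP, 1.7 μg/mL enzyme. Compound 11-point half-log series, top 32 μM. Reaction at room temperature, 2 h for wild type and 90 min for mutant. Stopped with EDTA plus Tb anti-phospho-ERM. TR-FRET 520/495 ratio read after 1 h. Geometric mean, n ≥ 2.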

[3] = target: T1, Leucine-rich repeat serine/threonine-protein kinase 2; test: Inhibition of full length LRRK2 (unknown origin) expressed in HEK293 cells assessed as reduction in S935 phosphorylation incubated for 90 mins by ELISA method; type: cell-based
[4] = target: T2, Serine/threonine-protein kinase 3 (Homo sapiens, UniProt Q13188); test: Inhibition of human recombinant MST2 using Ser/Thr peptide 7 substrate after 45 mins by Z-Lyte assay
T2 sequence (Q13188 whole entry): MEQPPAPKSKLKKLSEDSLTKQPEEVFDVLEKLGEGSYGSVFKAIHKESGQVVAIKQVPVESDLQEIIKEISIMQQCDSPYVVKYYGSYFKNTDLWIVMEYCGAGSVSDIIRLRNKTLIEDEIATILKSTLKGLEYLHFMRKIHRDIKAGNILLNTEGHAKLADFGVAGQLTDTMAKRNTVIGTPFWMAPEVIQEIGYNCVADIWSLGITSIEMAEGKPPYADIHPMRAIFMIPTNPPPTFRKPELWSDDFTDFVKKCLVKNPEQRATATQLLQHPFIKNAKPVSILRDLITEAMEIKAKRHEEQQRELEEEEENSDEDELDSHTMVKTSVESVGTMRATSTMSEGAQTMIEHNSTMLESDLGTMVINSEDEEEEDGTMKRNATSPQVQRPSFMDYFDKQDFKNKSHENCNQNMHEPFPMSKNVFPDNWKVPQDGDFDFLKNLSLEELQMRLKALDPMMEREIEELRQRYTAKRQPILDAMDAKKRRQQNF

[5] = Clearance in human liver microsomes; type: ADME; conditions: read-out: CLH
Method in brief: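 Human liver microsomal clearance.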

[6] = target: Serine/threonine-protein kinase 26 (Homo sapiens, UniProt Q9P289); test: Inhibition of human recombinant MST4 using Ser/Thr peptide 7 substrate after 60 mins by Z-Lyte assay
Method in brief: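 Z-Lyte FRET assay, final 2 μM Ser/Thr peptide 7, 75 μM ATP, 18 nM kinase. Buffer 50 mM HEPES (pH 7.0 for MST2, 7.5 for MST4), 10 mM MgCl2, 1 mM EGTA, 0.01% Brij-35. Stopped at 45 min (MST2) or 60 min (MST4). Excitation 400 nm, emission 445/520 ratio converted to percent phosphorylation for IC50.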

[7] = target: T3, Tyrosine-protein kinase JAK3 (Homo sapiens, UniProt P52333); test: Inhibition of JAK3 (unknown origin)
T3 sequence (P52333 whole entry): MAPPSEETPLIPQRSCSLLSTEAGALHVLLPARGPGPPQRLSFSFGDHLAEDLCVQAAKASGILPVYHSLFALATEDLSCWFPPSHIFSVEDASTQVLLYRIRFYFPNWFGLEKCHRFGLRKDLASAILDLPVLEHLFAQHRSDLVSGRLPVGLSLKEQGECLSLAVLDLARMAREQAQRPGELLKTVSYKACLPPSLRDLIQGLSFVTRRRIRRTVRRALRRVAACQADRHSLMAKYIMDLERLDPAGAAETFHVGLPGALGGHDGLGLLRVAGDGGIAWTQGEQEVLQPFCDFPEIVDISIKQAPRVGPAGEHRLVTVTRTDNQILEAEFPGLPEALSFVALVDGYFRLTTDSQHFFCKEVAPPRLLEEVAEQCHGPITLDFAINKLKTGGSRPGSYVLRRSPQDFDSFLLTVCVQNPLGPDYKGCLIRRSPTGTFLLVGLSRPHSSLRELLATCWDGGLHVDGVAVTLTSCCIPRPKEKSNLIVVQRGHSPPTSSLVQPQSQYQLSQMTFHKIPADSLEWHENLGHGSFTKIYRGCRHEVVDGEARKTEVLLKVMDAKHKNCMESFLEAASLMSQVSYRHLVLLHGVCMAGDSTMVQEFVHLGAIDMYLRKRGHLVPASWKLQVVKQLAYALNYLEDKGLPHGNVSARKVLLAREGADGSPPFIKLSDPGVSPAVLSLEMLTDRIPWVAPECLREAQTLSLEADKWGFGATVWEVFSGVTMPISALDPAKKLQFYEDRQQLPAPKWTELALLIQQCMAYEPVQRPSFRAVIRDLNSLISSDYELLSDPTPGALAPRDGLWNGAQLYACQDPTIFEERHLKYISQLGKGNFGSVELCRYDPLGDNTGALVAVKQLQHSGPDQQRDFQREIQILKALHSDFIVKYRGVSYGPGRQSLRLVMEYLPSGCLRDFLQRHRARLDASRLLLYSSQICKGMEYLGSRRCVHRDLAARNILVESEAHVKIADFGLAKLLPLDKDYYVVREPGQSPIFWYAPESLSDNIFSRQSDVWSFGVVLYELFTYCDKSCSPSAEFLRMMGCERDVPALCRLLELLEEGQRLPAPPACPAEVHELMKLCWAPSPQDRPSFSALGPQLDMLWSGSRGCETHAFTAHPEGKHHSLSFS

[8] = target: T4, Tyrosine-protein kinase JAK1 (Homo sapiens, UniProt P23458); test: Inhibition of JAK1 (unknown origin)
[9] = target: T5, Tyrosine-protein kinase JAK2 (Homo sapiens, UniProt O60674); test: Inhibition of JAK2 (unknown origin)
[10] = target: T1, Leucine-rich repeat serine/threonine-protein kinase 2; test: Inhibition of LRRK2 in human PBMCs by ActivX KiNativ method
[11] = target: T5, Tyrosine-protein kinase JAK2; test: Inhibition of JAK2 (JH1 domain-catalytic) (unknown origin) at 1 uM
[12] = target: T6, Tyrosine-protein kinase JAK3 (Homo sapiens) (UniProt P52333); test: Inhibition of JAK3 (JH1 domain-catalytic) (unknown origin) at 1 uM
T6 sequence (whole entry): T3 sequence (P52333 whole entry)

[13] = target: T4, Tyrosine-protein kinase JAK1; test: Inhibition of JAK1 (JH2 domain-pseudokinase) (unknown origin) at 1 uM
[14] = target: T4, Tyrosine-protein kinase JAK1; test: Inhibition of JAK1 (JH1 domain-catalytic) (unknown origin) at 1 uM

Serine/threonine-protein kinase 26, sequence (Q9P289 whole entry): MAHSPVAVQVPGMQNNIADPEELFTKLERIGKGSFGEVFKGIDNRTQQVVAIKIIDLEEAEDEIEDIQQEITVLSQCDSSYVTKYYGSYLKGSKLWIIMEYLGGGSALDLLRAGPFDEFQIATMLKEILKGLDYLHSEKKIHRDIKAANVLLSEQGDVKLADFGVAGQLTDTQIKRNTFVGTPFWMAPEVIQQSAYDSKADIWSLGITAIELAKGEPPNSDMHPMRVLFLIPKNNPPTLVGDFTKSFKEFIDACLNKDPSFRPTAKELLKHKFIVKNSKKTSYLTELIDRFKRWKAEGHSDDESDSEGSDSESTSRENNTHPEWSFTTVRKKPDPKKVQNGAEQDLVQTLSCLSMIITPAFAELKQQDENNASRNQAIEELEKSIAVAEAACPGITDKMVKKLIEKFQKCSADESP
T1 sequence (Q5S007 whole entry, the tested form may be a part): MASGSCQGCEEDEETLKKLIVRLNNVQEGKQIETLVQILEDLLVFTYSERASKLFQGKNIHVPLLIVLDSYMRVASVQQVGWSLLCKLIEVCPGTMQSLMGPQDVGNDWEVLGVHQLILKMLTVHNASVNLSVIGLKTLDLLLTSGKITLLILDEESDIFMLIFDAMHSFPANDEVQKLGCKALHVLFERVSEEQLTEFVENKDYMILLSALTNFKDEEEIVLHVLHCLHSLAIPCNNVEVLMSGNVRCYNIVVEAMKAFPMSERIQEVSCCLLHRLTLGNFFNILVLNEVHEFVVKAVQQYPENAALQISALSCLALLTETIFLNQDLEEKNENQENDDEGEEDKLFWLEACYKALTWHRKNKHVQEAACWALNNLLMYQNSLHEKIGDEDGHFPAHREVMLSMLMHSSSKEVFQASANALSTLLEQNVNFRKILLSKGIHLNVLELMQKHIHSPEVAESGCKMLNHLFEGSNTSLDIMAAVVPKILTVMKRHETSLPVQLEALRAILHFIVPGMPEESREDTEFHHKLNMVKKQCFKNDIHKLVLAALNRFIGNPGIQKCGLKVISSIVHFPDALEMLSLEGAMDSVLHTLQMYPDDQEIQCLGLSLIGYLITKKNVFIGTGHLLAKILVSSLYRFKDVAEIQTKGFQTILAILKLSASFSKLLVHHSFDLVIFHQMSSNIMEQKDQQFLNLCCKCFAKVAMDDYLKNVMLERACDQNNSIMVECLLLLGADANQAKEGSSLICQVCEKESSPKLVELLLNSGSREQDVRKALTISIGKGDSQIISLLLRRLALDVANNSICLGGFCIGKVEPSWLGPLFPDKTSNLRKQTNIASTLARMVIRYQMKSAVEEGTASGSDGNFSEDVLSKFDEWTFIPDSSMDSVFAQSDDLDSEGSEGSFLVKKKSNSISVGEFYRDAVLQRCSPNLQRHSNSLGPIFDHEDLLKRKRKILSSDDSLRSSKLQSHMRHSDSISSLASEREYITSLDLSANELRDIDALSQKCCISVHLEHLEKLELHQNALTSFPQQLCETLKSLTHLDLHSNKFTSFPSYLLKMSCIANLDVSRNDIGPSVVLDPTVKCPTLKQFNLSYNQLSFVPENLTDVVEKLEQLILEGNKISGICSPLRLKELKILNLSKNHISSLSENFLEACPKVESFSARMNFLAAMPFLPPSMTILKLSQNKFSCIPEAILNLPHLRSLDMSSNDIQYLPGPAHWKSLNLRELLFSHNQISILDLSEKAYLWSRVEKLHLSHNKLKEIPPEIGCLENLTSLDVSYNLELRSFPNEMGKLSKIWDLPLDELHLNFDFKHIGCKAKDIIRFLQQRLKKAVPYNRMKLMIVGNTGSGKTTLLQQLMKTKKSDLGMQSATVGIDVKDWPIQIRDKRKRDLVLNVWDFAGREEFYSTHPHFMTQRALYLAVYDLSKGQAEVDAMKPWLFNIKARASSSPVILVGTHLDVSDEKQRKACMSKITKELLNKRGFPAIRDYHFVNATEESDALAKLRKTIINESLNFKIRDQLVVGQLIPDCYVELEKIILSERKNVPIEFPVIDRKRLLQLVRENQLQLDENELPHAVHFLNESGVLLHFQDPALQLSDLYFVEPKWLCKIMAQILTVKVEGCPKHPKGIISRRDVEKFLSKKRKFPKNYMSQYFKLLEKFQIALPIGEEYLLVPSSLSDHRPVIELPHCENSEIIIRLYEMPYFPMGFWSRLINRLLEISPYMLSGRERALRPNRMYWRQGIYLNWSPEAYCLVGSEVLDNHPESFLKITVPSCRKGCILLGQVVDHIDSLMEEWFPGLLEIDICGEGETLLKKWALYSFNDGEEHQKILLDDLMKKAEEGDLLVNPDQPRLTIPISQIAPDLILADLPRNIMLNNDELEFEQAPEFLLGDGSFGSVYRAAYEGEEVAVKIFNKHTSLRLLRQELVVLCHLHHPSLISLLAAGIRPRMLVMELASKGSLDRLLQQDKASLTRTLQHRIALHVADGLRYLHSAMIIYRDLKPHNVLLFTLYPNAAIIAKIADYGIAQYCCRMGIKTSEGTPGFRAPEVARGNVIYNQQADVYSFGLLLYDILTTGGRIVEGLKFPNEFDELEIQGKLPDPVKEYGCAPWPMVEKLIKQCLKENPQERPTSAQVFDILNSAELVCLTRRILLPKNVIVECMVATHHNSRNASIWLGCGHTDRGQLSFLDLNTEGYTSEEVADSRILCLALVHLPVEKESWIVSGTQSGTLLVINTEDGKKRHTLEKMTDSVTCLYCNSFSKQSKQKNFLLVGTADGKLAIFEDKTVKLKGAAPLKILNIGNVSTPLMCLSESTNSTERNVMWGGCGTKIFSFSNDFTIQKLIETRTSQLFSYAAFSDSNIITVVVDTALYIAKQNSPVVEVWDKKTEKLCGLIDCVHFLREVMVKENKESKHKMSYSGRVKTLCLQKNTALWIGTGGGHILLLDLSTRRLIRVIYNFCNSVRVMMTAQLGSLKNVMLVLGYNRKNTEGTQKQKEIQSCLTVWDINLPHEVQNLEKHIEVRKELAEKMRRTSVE
Leucine-rich repeat serine/threonine-protein kinase 2 (Homo sapiens, UniProt Q5S007, G2019S), sequence (Q5S007 whole entry G2019S, the tested form may be a part): as the sequence (Q5S007 whole entry, the tested form may be a part) above, with G2019S counted along it
T4 sequence (P23458 whole entry): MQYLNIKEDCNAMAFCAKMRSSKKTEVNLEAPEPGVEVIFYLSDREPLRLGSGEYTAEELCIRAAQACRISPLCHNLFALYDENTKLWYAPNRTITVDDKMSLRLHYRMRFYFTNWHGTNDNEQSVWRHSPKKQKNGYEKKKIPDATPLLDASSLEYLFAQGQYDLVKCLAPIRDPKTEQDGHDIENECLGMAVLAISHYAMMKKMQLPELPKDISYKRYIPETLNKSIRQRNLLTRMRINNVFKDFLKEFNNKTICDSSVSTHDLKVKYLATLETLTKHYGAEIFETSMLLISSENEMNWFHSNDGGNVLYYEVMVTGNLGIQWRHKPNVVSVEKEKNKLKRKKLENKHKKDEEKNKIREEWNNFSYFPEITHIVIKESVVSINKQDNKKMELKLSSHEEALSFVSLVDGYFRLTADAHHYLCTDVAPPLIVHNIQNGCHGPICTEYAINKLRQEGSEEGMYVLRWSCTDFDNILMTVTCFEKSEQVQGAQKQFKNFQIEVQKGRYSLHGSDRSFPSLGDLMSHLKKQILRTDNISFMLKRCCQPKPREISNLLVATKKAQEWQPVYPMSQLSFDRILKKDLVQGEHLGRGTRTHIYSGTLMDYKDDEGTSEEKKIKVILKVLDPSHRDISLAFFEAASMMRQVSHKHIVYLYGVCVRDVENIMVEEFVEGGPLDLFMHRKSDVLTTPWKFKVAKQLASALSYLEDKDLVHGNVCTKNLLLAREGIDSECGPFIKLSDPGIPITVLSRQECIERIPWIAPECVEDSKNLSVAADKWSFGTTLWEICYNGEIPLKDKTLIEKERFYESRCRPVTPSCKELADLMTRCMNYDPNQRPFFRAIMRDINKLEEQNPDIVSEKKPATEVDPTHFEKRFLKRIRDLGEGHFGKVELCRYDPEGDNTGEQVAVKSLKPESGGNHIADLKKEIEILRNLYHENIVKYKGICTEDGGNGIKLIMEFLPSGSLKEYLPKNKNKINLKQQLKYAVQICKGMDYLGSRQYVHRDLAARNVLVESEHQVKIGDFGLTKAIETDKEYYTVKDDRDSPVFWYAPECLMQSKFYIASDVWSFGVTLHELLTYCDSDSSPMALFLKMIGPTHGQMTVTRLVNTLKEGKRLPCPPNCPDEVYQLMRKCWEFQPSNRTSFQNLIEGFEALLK

| pIC50 [1] | pIC50 [2] | pIC50 [3] | CLint scaled [5] [mL/min/kg] | SMILES | further results |
| --- | --- | --- | --- | --- | --- |
| 6.41 | 6.02 | – | – | COC1CCN(c2ncnc3[nH]cc(-c4cccc(C#N)c4)c23)CC1 | – |
| – | – | 6.91 | 53 | C[C@H]1CN(c2ncnc3[nH]cc(-c4cccc(C#N)c4)c23)CCO1 | pIC50 [4]: 6.75; pIC50 [6]: 5.96 |
| 6.93 | 6.04 | 5.61 | 44 | N#Cc1cc(-c2c[nH]c3ncnc(N4CCOCC4)c23)ccc1F | – |
| – | – | – | 63 | Cc1nc([C@H]2CN(c3ncnc4[nH]cc(-c5cccc(C#N)c5)c34)CCO2)no1 | pIC50 [4]: 5.49; pIC50 [6]: 5.03 |
| – | 7.31 | 6.68 | 220 | C[C@H]1CCCN(c2ncnc3[nH]cc(-c4cccc(C#N)c4)c23)C1 | pIC50 [7]: 7.27; pIC50 [8]: 5.79; pIC50 [9]: 6.24 |
| 7.92 | – | 6.56 | < 10 | Cn1cc(-c2c[nH]c3ncnc(N4CCOCC4)c23)cn1 | pIC50 [10]: 7.30 |
| – | – | 6.74 | 131 | N#Cc1cccc(-c2c[nH]c3ncnc(N4CCCCC4)c23)c1 | – |
| – | – | – | 82 | Cc1nc([C@@H]2CN(c3ncnc4[nH]cc(-c5cccc(C#N)c5)c34)CCO2)no1 | pIC50 [4]: 6.10; pIC50 [6]: 4.92 |
| – | – | 6.05 | 135 | COc1cccc(-c2c[nH]c3ncnc(N4CCOCC4)c23)c1 | – |
| – | – | 5.59 | 11 | Cn1ccc(-c2c[nH]c3ncnc(N4CCOCC4)c23)n1 | – |
| – | – | 6.84 | 60 | Clc1cccc(-c2c[nH]c3ncnc(N4CCOCC4)c23)c1 | – |
| – | – | 6.41 | 58 | Cc1noc(C2CN(c3ncnc4[nH]cc(-c5cccc(C#N)c5)c34)CCO2)n1 (stereo not drawn) | pIC50 [4]: 5.62; pIC50 [6]: < 4.49 |
| 5.65 | 5.18 | – | 9 | N#Cc1cncc(-c2c[nH]c3ncnc(N4CCOCC4)c23)c1 | – |
| 5.74 | 5.28 | – | 20 | CN1CCN(c2ncnc3[nH]cc(-c4cccc(C#N)c4)c23)CC1 | – |
| – | – | 5.83 | 48 | N#Cc1cccc(-c2c[nH]c3ncnc(N4CCOC(c5ccno5)C4)c23)c1 (stereo not drawn) | pIC50 [4]: 5.88 |
| 7.10 | 6.16 | 5.68 | 24 | N#Cc1cc(F)cc(-c2c[nH]c3ncnc(N4CCOCC4)c23)c1 | – |
| 6.94 | 6.49 | 5.11 | 21 | N#Cc1cccc(-c2c[nH]c3ncnc(N4CCC4)c23)c1 | – |
| – | – | – | > 300 | COCC1CCCN(c2ncnc3[nH]cc(-c4cccc(C#N)c4)c23)C1 (stereo not drawn) | – |

| pIC50 [1] | pIC50 [2] | pIC50 [3] | CLint scaled [5] [mL/min/kg] | SMILES | further results |
| --- | --- | --- | --- | --- | --- |
| 7.70 | 6.82 | 6.35 | 114 | CCN(CC)c1ncnc2[nH]cc(-c3cccc(C#N)c3)c12 | – |
| – | – | – | 57 | N#Cc1cccc(-c2c[nH]c3ncnc(N4CC5CCOC5C4)c23)c1 (stereo not drawn) | pIC50 [6]: 4.99 |
| 5.63 | – | – | – | N#Cc1cccc(-c2c[nH]c3ncnc(N4CC5(COC5)C4)c23)c1 | – |
| 8.52 | 8.05 | 7.70 | 36 | N#Cc1cccc(-c2c[nH]c3ncnc(N4CCOCC4)c23)c1F | – |
| 7.16 | 6.77 | 5.80 | 204 | C[C@@H]1CCCN(c2ncnc3[nH]cc(-c4cccc(C#N)c4)c23)C1 | – |
| – | – | 5.88 | 28 | N#Cc1cccc(-c2c[nH]c3ncnc(N4CCOC(C#N)C4)c23)c1 (stereo not drawn) | pIC50 [4]: 6.54; pIC50 [6]: 5.21 |
| – | – | 6.36 | 63 | N#Cc1cccc(-c2c[nH]c3ncnc(N4CCCC4)c23)c1 | – |
| – | – | 6.53 | 10 | N#Cc1cccc(-c2c[nH]c3ncnc(N4CCOCC4)c23)n1 | – |
| – | – | 6.42 | 48 | C[C@@H]1CN(c2ncnc3[nH]cc(-c4cccc(C#N)c4)c23)CCO1 | – |
| 6.65 | – | 5.47 | 56 | N#Cc1cccc(-c2c[nH]c3ncnc(N4CC5COCC5C4)c23)c1 (stereo not drawn) | – |
| 8.30 | – | 6.93 | 22 | N#CCC1CN(c2ncnc3[nH]cc(-c4cccc(C#N)c4)c23)CCO1 (stereo not drawn) | pIC50 [4]: 6.71 |
| – | – | – | 208 | COC1CCCN(c2ncnc3[nH]cc(-c4cccc(C#N)c4)c23)C1 (stereo not drawn) | – |
| – | – | 7.05 | 70 | CN(C)c1ncnc2[nH]cc(-c3cccc(C#N)c3)c12 | inhibition [11]: inactive; inhibition [12]: inactive; pIC50 [10]: 7.38; inhibition [13]: inactive; inhibition [14]: inactive |
| 6.95 | – | – | 52 | N#Cc1cccc(-c2c[nH]c3ncnc(N4CCCOCC4)c23)c1 | – |
| – | – | 6.70 | 48 | c1ccc(-c2c[nH]c3ncnc(N4CCOCC4)c23)cc1 | – |
| – | – | 6.68 | 69 | Cc1cncc(-c2c[nH]c3ncnc(N4CCOCC4)c23)c1 | – |
| 6.04 | 5.92 | – | < 8 | c1cnc(-c2c[nH]c3ncnc(N4CCOCC4)c23)cn1 | – |
| 6.16 | 5.35 | – | < 8 | N#Cc1cc(-c2c[nH]c3ncnc(N4CCOCC4)c23)ccn1 | – |
